Key:
[1] = Inhibition of porcine brain tubulin polymerization measured every 60 sec for 60 mins in presence of GTP by fluorescence assay; parameters: species or system Sus scrofa
How it was run: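 Fluorescence kit assay using 2 mg/mL porcine brain tubulin with 2 mM MgCl₂, 0.5 mM EGTA, 1 mM GTP and 15% glycerol. Compound at various concentrations preincubated 1 min at 37 °C before adding the tubulin mix. Read at ex 355/em 460 nm every 60 s for 60 min. IC50 is the concentration giving 50% inhibition at 60 min; mean ± SD of ≥3 independent experiments.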

HepG2 [2] = assay: Antiproliferation activity against human HepG2 cells assessed as cell growth inhibition measured after 72 hrs by MTT assay; type: functional
How it was run: (§1)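 Cells grown in RPMI-1640 with 10% FBS at 37 °C, 5% CO2, seeded at 4−7 × 10³ cells/well and left to adhere overnight. Exposed to a range of concentrations for 72 h, then MTT (2.5 mg/mL stock) added for 4 h. Formazan dissolved in DMSO and absorbance read at 570 nm. GI50 taken as the concentration giving 50% growth inhibition, reported as mean ± SD of at least three independent experiments.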

HCT-116 = assay: Antiproliferation activity against human HCT116 cells assessed as cell growth inhibition measured after 72 hrs by MTT assay; type: functional; how it was run: as §1
A549 = assay: Antiproliferation activity against human A549 cells assessed as cell growth inhibition measured after 72 hrs by MTT assay; type: functional; how it was run: as §1
[3] = Aqueous solubility of compound in DMSO at pH 7.4 by HPLC analysis; type: physicochemical; details: aqueous medium
How it was run: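 Solubility measured at pH 7.4. DMSO stock (10 mg/mL) diluted in methanol to five levels to build an HPLC peak-area standard curve. Compound added to 1 mL buffer to make a saturated solution, and the peak area of that solution analysed by HPLC on a C18 column. Solubility calculated from the standard curve.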

[4] = Lipophilicity, log P of the compound in DMSO and n-octanol at pH 7.4 incubated for 10 hrs under stirred condition by HPLC analysis; type: physicochemical; details: n-octanol / aqueous phase pH 7.4, pH 7.4
How it was run: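 Partition between n-octanol and water: mixture stirred at room temperature for 10 h, then left at 4 °C overnight. Each phase analysed separately by HPLC on a C18 column. Log P taken from the ratio of peak areas in n-octanol and water.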

HepG2 [5] = assay: Antitumor activity against human HepG2 cells xenografted in Balb/c mouse assessed as reduction in tumor volume administered orally as 0.5% MC suspension for 21 days relative to control; type: functional; parameters: scale not given: the % may be the effect or the level left; details: time 21 day

IC50 [1]: 4100 nM | GI50 (HepG2 [2]): 8.6 nM | GI50 (HCT-116): 39.6 nM | GI50 (A549): 23.2 nM | solubility [3]: < 5 µg/mL | logD at 10 h [4]: 3.18
SMILES: CCOc1cccc(Nc2nn(C)c3c2Cc2cc(OCC)c(OCC(N)=O)cc2-3)c1
Activity (HepG2 [5]): 50%

— ChEMBL document CHEMBL4699650, “SAR Investigation and Discovery of Water-Soluble 1-Methyl-1,4-dihydroindeno[1,2-c]pyrazoles as Potent Tubulin Polymerization Inhibitors” (J Med Chem, 2020)
